Experimental data from ChEMBL document CHEMBL5579857, “Fragment-Based Discovery of Novel MUS81 Inhibitors” (ACS Med Chem Lett, 2024).

Tests used:
[1] = Binding affinity to human Avi-tagged MUS81 (246 to 551 residues)/2x8His-tagged EME1 (246 to 570 residues) extracted from Escherichia coli BL21 Gold (DE3) by SPR analysis
Outline: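 Fragments flagged as hits in a DSF screen were taken into SPR against MUS81-EME1 to confirm binding and obtain Kd. Kd is reported as the geometric mean with geometric standard deviation of at least three determinations.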

[2] = Inhibition of human Avi-tagged MUS81 (246 to 551 residues)/2x8His-tagged EME1 (246 to 570 residues) extracted from Escherichia coli BL21 Gold (DE3) using branched DNA as substrate preincubated for 15 mins followed by substrate addition and measured after 90 mins by FRET assay
Outline: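 IC50 is reported as the geometric mean ± SEM of at least three independent determinations.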

[3] = Lipophilicity, logD of the compound in octanol/water at pH 7.4 by shake flask method; assay type: physicochemical
[4] = Kinetic aqueous solubility of the compound at pH 7.4; assay type: physicochemical; details: buffer
[5] = Metabolic stability in human liver microsomes assessed as intrinsic clearance; assay type: ADME, Microsome
[6] = Metabolic stability in rat hepatocytes assessed as intrinsic clearance measured per million cells; assay type: ADME, cell-based, Hepatocyte; details: read-out: CLH
[7] = Efflux ratio of apparent permeability in human Caco-2 cells; assay type: ADME, cell-based
[8] = target: Voltage-gated inwardly rectifying potassium channel KCNH2 (Homo sapiens, UniProt Q12809); test: Inhibition of hERG; assay type: toxicity
Sequence of Voltage-gated inwardly rectifying potassium channel KCNH2 (Q12809 whole entry): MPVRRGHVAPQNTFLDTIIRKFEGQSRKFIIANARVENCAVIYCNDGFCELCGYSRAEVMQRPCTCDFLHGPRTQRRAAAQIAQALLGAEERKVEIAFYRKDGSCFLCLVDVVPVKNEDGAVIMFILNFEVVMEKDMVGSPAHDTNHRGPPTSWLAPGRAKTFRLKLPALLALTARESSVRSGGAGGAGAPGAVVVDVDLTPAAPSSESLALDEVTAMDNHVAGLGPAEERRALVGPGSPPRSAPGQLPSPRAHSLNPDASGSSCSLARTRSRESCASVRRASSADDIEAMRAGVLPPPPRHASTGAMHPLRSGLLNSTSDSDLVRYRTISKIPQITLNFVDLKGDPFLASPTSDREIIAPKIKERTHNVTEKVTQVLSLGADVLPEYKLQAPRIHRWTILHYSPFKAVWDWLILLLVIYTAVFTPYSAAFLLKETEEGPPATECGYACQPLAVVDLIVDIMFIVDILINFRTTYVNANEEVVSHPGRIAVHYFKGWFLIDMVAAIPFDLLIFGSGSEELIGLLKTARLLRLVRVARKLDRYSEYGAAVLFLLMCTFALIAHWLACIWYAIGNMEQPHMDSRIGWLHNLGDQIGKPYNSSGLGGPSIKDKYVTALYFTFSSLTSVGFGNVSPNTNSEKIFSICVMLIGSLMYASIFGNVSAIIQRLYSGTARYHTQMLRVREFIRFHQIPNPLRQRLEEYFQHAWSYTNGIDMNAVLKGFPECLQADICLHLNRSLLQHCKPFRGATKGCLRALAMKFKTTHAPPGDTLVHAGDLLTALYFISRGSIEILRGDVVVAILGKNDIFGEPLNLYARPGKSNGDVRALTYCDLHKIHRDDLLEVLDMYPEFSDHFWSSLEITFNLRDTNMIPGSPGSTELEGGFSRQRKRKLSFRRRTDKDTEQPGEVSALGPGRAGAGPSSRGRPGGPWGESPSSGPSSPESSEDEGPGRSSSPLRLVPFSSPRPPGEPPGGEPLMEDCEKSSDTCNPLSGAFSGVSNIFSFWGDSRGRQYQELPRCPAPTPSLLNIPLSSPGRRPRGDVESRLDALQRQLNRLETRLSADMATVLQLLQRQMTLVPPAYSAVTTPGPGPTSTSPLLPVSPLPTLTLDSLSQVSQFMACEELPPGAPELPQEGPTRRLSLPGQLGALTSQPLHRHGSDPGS

[9] = target: T1, Prostaglandin G/H synthase 2 (Homo sapiens, UniProt P35354); test: Inhibition of COX2 (unknown origin); assay type: toxicity
T1 sequence (P35354 whole entry): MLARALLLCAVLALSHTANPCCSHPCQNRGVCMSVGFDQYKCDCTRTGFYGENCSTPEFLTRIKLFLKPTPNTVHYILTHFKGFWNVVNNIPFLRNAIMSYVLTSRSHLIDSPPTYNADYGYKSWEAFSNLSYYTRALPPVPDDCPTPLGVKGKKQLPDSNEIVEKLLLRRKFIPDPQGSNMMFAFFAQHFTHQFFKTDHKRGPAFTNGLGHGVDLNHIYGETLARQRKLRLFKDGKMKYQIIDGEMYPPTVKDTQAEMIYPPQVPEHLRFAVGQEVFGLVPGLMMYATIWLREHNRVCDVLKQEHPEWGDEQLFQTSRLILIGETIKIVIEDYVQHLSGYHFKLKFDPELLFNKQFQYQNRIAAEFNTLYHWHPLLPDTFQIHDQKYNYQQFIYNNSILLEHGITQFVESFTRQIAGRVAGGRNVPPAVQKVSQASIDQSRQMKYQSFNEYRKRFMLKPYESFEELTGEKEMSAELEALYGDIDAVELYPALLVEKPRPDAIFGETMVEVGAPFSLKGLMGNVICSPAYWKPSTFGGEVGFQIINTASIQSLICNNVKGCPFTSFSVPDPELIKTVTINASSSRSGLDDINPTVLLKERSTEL

PDE = test: Inhibition of PDE (unknown origin); assay type: toxicity, Homo sapiens
Insulin receptor = Insulin receptor (Homo sapiens, UniProt P06213); test: Inhibition of INSR (unknown origin); assay type: toxicity
Sequence of Insulin receptor (P06213 28-758 limits assumed): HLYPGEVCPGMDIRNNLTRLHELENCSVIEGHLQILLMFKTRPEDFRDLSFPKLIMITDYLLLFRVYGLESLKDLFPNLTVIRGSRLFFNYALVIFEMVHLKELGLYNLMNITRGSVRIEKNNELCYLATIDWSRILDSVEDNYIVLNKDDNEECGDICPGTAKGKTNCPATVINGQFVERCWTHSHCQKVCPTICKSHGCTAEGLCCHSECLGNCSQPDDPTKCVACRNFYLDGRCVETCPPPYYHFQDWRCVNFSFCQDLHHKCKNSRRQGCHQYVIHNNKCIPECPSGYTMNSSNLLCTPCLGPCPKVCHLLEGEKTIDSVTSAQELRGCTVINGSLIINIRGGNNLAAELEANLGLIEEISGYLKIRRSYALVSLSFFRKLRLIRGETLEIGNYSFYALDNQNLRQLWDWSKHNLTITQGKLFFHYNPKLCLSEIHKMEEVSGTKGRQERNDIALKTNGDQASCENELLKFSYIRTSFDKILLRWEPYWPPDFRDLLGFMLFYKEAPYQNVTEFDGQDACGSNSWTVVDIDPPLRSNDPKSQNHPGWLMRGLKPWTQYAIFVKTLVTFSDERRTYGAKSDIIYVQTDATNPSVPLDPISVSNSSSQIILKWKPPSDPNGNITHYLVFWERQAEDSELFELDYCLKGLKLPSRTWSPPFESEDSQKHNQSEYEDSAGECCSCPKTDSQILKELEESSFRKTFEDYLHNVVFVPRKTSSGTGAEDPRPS
Sequence of Insulin receptor (P06213 763-1382 limits assumed): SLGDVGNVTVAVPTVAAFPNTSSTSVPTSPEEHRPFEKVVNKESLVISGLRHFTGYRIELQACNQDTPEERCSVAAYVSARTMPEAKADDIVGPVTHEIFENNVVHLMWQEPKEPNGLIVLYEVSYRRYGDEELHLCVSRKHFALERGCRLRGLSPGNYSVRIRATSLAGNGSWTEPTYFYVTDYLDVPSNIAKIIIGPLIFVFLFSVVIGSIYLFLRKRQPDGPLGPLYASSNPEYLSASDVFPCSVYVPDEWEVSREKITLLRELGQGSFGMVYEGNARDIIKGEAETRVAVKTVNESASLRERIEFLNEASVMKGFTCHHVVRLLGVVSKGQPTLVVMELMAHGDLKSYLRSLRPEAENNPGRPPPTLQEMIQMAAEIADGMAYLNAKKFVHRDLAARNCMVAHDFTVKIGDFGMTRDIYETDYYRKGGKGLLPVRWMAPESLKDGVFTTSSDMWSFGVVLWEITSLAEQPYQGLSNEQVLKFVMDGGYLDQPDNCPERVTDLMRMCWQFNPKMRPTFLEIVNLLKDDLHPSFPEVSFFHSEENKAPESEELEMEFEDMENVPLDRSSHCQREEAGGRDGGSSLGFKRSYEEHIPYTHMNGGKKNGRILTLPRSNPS

[10] = target: GABA-A receptor; anion channel; test: Inhibition of GABA (unknown origin); assay type: toxicity, Homo sapiens
[11] = target: Glutamate [NMDA] receptor; test: Inhibition of NMDA (unknown origin); assay type: toxicity, Homo sapiens
[12] = target: CaV-L (Voltage-gated L-type calcium channel) (Homo sapiens, UniProt O60840+Q01668+Q13698+Q13936); test: Inhibition of CaV-L (unknown origin); assay type: toxicity

Question: Which results are given for `O=C(O)c1nc(-c2ccc(Cl)cc2)nc(O)c1O`?
Answer: Kd [1]: 1100 nM; IC50 [2]: 2100 nM

Question: Which Kd [1] does the source give for `O=C(O)c1nc(C2CCCCC2)nc(O)c1O` here?
Answer: 2200 nM

Question: What about the IC50 [2] of the same molecule?
Answer: 2800 nM

Question: With `COC(=O)c1nc(-c2ccccc2)[nH]c(=O)c1O` as the molecule, how does the Kd [1] read?
Answer: 56000 nM

Question: And the IC50 [2]?
Answer: > 100000 nM

Question: What does the source list for `Cc1nc(C(=O)O)c(O)c(=O)[nH]1`?
Answer: Kd [1]: 44000 nM; IC50 [2]: > 100000 nM

Question: Which Kd [1] does the source give for `O=C(O)c1nc(-c2cccc(Cl)c2)nc(O)c1O` here?
Answer: 4800 nM

Question: What about the IC50 [2] of the same molecule?
Answer: 5600 nM

Question: With `O=C(O)c1nc(-c2ccc(Br)cc2)nc(O)c1O` as the molecule, how does the Kd [1] read?
Answer: 1000 nM

Question: And the IC50 [2]?
Answer: 2000 nM

Question: For `O=C(O)c1nc(-c2ccccc2)nc(O)c1O`, which Kd [1] is on record?
Answer: 2300 nM

Question: And the IC50 [2]?
Answer: 3900 nM

Question: Which Kd [1] does the source give for `O=C(O)c1nc(-c2ccc(-c3ccccc3)cc2)[nH]c(=O)c1O` here?
Answer: 720 nM

Question: What about the IC50 [2] of the same molecule?
Answer: 2400 nM

Question: With `CNC(=O)c1nc(-c2ccccc2)[nH]c(=O)c1O` as the molecule, how does the Kd [1] read?
Answer: 74000 nM

Question: What about the IC50 [2] of the same molecule?
Answer: > 100000 nM

Question: With `N#Cc1cc(-c2ccc(C(=O)N3CCNCC3)cc2)ccc1-n1cc(O)c(=O)c(C(=O)O)c1` as the molecule, how does the logD [3] read?
Answer: < 0

Question: And the Kd [1]?
Answer: 1100 nM

Question: And the IC50 [2]?
Answer: 270 nM

Question: And the Kinetic_solubility [4]?
Answer: > 200 µM

Question: What about the CLH [5] of the same molecule?
Answer: 7 µL/min/mg

Question: What about the hepatocyte CLint [6] of the same molecule?
Answer: 10 µL/min/1e6 cells

Question: What about the Ratio [7] of the same molecule?
Answer: 1.1

Question: What about the IC50 [8] of the same molecule?
Answer: > 40000 nM

Question: What about the IC50 [9] of the same molecule?
Answer: > 100000 nM

Question: And the IC50 (PDE)?
Answer: > 100000 nM

Question: What about the IC50 (Insulin receptor) of the same molecule?
Answer: > 100000 nM

Question: What about the IC50 [10] of the same molecule?
Answer: > 100000 nM

Question: What about the IC50 [11] of the same molecule?
Answer: > 100000 nM

Question: And the IC50 [12]?
Answer: > 100000 nM

Question: What does the source list for `O=C(O)c1cn(-c2ccc(-c3ccc(C(=O)N4CCNCC4)cc3)cc2)cc(O)c1=O`?
Answer: logD [3]: < 0; Kd [1]: 670 nM; IC50 [2]: 320 nM; Kinetic_solubility [4]: > 200 µM; CLH [5]: < 3 µL/min/mg; hepatocyte CLint [6]: 11 µL/min/1e6 cells; Ratio [7]: 1.5; IC50 [8]: > 40000 nM; IC50 [9]: > 100000 nM; IC50 (PDE): > 100000 nM; IC50 (Insulin receptor): > 100000 nM; IC50 [10]: > 100000 nM; IC50 [11]: > 100000 nM; IC50 [12]: > 100000 nM

Question: For `O=C(O)c1nc(-c2cccc(-c3ccccc3)c2)[nH]c(=O)c1O`, which Kd [1] is on record?
Answer: 1800 nM

Question: What about the IC50 [2] of the same molecule?
Answer: 2000 nM

Question: What does the source list for `O=C(O)c1nc(-c2ccccc2-c2ccccc2)[nH]c(=O)c1O`?
Answer: Kd [1]: 4300 nM; IC50 [2]: 4500 nM

Question: Which Kd [1] does the source give for `O=C(O)c1cc(-c2ccc(-c3ccccc3)cc2)[nH]c(=O)c1O` here?
Answer: 1400 nM

Question: And the IC50 [2]?
Answer: 4100 nM

Question: For `O=C(O)c1cn(-c2ccc(-c3ccccc3)cc2)cc(O)c1=O`, which Kd [1] is on record?
Answer: 790 nM

Question: What about the IC50 [2] of the same molecule?
Answer: 660 nM

Question: Which Kd [1] does the source give for `O=C(O)c1cn(-c2ccc(N3CCNCC3)cc2)cc(O)c1=O` here?
Answer: 2000 nM

Question: And the IC50 [2]?
Answer: 470 nM

Question: With `N#Cc1cc(N2CCNCC2)ccc1-n1cc(O)c(=O)c(C(=O)O)c1` as the molecule, how does the Kd [1] read?
Answer: 1200 nM

Question: And the IC50 [2]?
Answer: 470 nM

Question: Which Kd [1] does the source give for `O=C(O)c1nc(-c2ccc(N3CCNCC3)cc2)[nH]c(=O)c1O` here?
Answer: 2100 nM

Question: And the IC50 [2]?
Answer: 1200 nM

Question: For `O=C(O)c1nc(-c2ccccc2Cl)[nH]c(=O)c1O`, which Kd [1] is on record?
Answer: 4000 nM

Question: And the IC50 [2]?
Answer: 3800 nM

Question: With `N#CCc1ccc(-c2ccccc2-c2nc(C(=O)O)c(O)c(=O)[nH]2)cc1` as the molecule, how does the Kd [1] read?
Answer: 540 nM

Question: What about the IC50 [2] of the same molecule?
Answer: 2800 nM

Question: Which Kd [1] does the source give for `O=C(O)c1nc(-c2ccc3ccccc3c2)[nH]c(=O)c1O` here?
Answer: 1300 nM

Question: What about the IC50 [2] of the same molecule?
Answer: 1500 nM

Question: Which Kd [1] does the source give for `O=C(O)c1[nH]c(-c2ccc(-c3ccccc3)cc2)cc(=O)c1O` here?
Answer: 430 nM

Question: What about the IC50 [2] of the same molecule?
Answer: 1100 nM

Question: Which Kd [1] does the source give for `NC(=O)c1nc(-c2ccccc2)[nH]c(=O)c1O` here?
Answer: > 100000 nM

Question: And the IC50 [2]?
Answer: > 100000 nM

Question: Which Kd [1] does the source give for `CN(C)C(=O)c1nc(-c2ccccc2)[nH]c(=O)c1O` here?
Answer: > 100000 nM

Question: And the IC50 [2]?
Answer: > 100000 nM
